The subject of data set [1] is Mus musculus. Put plainly: Hepatotoxicity in Balb/c mouse infected with Trypanosoma cruzi MHOM/Pe/2011/Arequipa DTU 5 trypamastigotes assessed as increase in ratio of serum AST to GOT level at […], po once daily for 5 consecutive days starting from day 10 post infection measured on day 127 post infection by biochemical analysis relative to control. In kind it is toxicity, organism-based. The note with it: in vivo.

For data set [2], the system named is Mus musculus. Put plainly: Hepatotoxicity in Balb/c mouse infected with Trypanosoma cruzi MHOM/Pe/2011/Arequipa DTU 5 trypamastigotes assessed as change in total bilirubin level at […], po once daily for 5 consecutive days starting from day 75 post infection measured on day 81 post infection by biochemical analysis relative to control. It counts as toxicity, organism-based. The note with it: in vivo. The essentials: (§1)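 Serum clinical chemistry in Arequipa-infected female BALB/c mice. Oral 20 mg·kg-1 per day for 5 days, started day 10 or day 75 pi. Samples taken at day 16 pi or day 81 pi, and on necropsy day. Markers: CK-MB and LDH (U/L), AST, ALT and alkaline phosphatase (U/L), total bilirubin. Results scored relative to infected untreated controls; uninfected reference n = 15.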

The subject of data set [3] is Mus musculus. Put plainly: Hepatotoxicity in Balb/c mouse infected with Trypanosoma cruzi MHOM/Pe/2011/Arequipa DTU 5 trypamastigotes assessed as increase in alkaline phosphatase level at […], po once daily for 5 consecutive days starting from day 75 post infection measured on day 81 post infection by biochemical analysis relative to control. The conditions noted are these: in vivo. In kind it is toxicity, organism-based.

Data set [4] relates to Trypanosoma cruzi. Put plainly: Antitrypanosomal activity against Trypanosoma cruzi MHOM/Pe/2011/Arequipa DTU 5 trypamastigotes infected in Balb/c mouse assessed as reduction in parasitaemia reactivation in spleen tissue at 100 mg/kg, po pretreated once daily for 5 consecutive days starting from day 75 post infection followed by cyclophosphamide-induced immunosuppression on day 100 post infection every 4 days for a maximum of 3 doses measured on day 127 post infection by PCR method. In kind it is functional. On the set-up: scale not given: the % may be the effect or the level left.

In data set [5] the test system is Mus musculus. Put plainly: Cardiotoxicity in Balb/c mouse infected with Trypanosoma cruzi MHOM/Pe/2011/Arequipa DTU 5 trypamastigotes assessed as decrease in ratio of creatine kinase in muscle to brain at […], po once daily for 5 consecutive days starting from day 10 post infection measured on day 16 post infection by biochemical analysis relative to control. It counts as toxicity, organism-based. On the set-up: scale not given: the % may be the effect or the level left. The note with it: in vivo. The method in brief:
as §1

Data set [6] has as its system Trypanosoma cruzi. Nature of the data set: Antitrypanosomal activity against Trypanosoma cruzi MHOM/Pe/2011/Arequipa DTU 5 trypamastigotes infected in Balb/c mouse assessed as parasitaemia reactivation at 100 mg/kg, po pretreated once daily for 5 consecutive days starting from day 10 post infection followed by cyclophosphamide-induced immunosuppression on day 100 post infection every 4 days for a maximum of 3 doses measured up to 1 week post immunosuppression by Neubauer chamber method. It counts as functional.

The test system of data set [7] is Trypanosoma cruzi. Put plainly: Antitrypanosomal activity against Trypanosoma cruzi MHOM/Pe/2011/Arequipa DTU 5 trypamastigotes infected in Balb/c mouse assessed as reduction in parasitaemia reactivation at 20 mg/kg, po pretreated once daily for 5 consecutive days starting from day 10 post infection followed by cyclophosphamide-induced immunosuppression on day 100 post infection every 4 days for a maximum of 3 doses measured up to 1 week post immunosuppression by Neubauer chamber method. In kind it is functional. On the set-up: scale not given: the % may be the effect or the level left. The method in brief: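 Female BALB/c mice (8-10 weeks, 20-25 g), groups of six, infected i.p. with 5 x 10^5 bloodstream trypomastigotes in 0.2 mL PBS; oral dosing 20 mg·kg-1 per day for 5 days in 5% DMSO/0.5% HPMC vehicle. After day 100 pi, cyclophosphamide 200 mg·kg-1 i.p. every 4 days, up to three doses. Within 1 week after the last dose, fresh-blood bloodstream trypomastigotes counted in a Neubauer chamber. Reactivation expressed relative to untreated infected controls.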

Data set [8] concerns Trypanosoma cruzi. Nature of the data set: Antitrypanosomal activity against Trypanosoma cruzi MHOM/Pe/2011/Arequipa DTU 5 trypamastigotes infected in Balb/c mouse assessed as reduction in parasitaemia reactivation in bone marrow tissue at 20 mg/kg, po pretreated once daily for 5 consecutive days starting from day 10 post infection followed by cyclophosphamide-induced immunosuppression on day 100 post infection every 4 days for a maximum of 3 doses measured on day 127 post infection by PCR method. In kind it is functional. Also on record: scale not given: the % may be the effect or the level left. The method in brief: (§2)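 Necropsy on day 127 pi after oral treatment and cyclophosphamide immunosuppression. Tissue DNA was amplified by PCR targeting the ~300 bp T. cruzi SOD gene, 200 nM each primer, 30 cycles with 55.5 °C annealing. Products run on 2 % agarose; positive organs counted out of six mice.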

In data set [9] the test system is Trypanosoma cruzi. Nature of the data set: Antitrypanosomal activity against Trypanosoma cruzi MHOM/Pe/2011/Arequipa DTU 5 trypamastigotes infected in Balb/c mouse assessed as reduction in parasitaemia reactivation in esophagus tissue at 20 mg/kg, po pretreated once daily for 5 consecutive days starting from day 10 post infection followed by cyclophosphamide-induced immunosuppression on day 100 post infection every 4 days for a maximum of 3 doses measured on day 127 post infection by PCR method. It counts as functional. On the set-up: scale not given: the % may be the effect or the level left. The method in brief:
as §2

The subject of data set [10] is Trypanosoma cruzi. Nature of the data set: Antitrypanosomal activity against Trypanosoma cruzi MHOM/Pe/2011/Arequipa DTU 5 trypamastigotes infected in Balb/c mouse assessed as reduction in Ig-G level in serum at 20 mg/kg, po once daily for 5 consecutive days starting from day 10 post infection measured on day 100 post infection by ELISA. In kind it is functional, organism-based. The method in brief:
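Female BALB/c mice (8-10 weeks, 20-25 g), six per group, infected i.p. with 5 x 10^5 Arequipa bloodstream trypomastigotes. Compound was given orally once daily for 5 days from day 10 or day 75 pi, at 20 mg·kg-1 per day in 5 % DMSO/0.5 % HPMC. Anti-T. cruzi IgG in serum was measured by ELISA with Fe-SOD antigen, read as OD 490 nm.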
A general note: ELISA stands for enzyme-linked immunosorbent assay.

Data set [11] concerns Trypanosoma cruzi. Nature of the data set: Antitrypanosomal activity against Trypanosoma cruzi MHOM/Pe/2011/Arequipa DTU 5 trypamastigotes infected in Balb/c mouse assessed as reduction in splenomegaly at 20 mg/kg, po once daily for 5 consecutive days starting from day 10 post infection measured on day 127 post infection relative to control. It counts as functional, organism-based.

The subject of data set [12] is Mus musculus. Nature of the data set: Nephrotoxicity in Balb/c mouse infected with Trypanosoma cruzi MHOM/Pe/2011/Arequipa DTU 5 trypamastigotes assessed as decrease in urea level in serum at 20 mg/kg, po once daily for 5 consecutive days starting from day 10 post infection measured on day 16 post infection by biochemical analysis relative to control. On the set-up: scale not given: the % may be the effect or the level left. The note with it: in vivo. In kind it is toxicity, organism-based.

The subject of data set [13] is Mus musculus. Nature of the data set: Hepatotoxicity in Balb/c mouse infected with Trypanosoma cruzi MHOM/Pe/2011/Arequipa DTU 5 trypamastigotes assessed as increase in total bilirubin level at 20 mg/kg, po once daily for 5 consecutive days starting from day 10 post infection measured on day 16 post infection by biochemical analysis relative to control. In kind it is toxicity, organism-based. The note with it: in vivo.

The subject of data set [14] is Mus musculus. Nature of the data set: Hepatotoxicity in Balb/c mouse infected with Trypanosoma cruzi MHOM/Pe/2011/Arequipa DTU 5 trypamastigotes assessed as increase in total bilirubin level at 20 mg/kg, po once daily for 5 consecutive days starting from day 10 post infection measured on day 127 post infection by biochemical analysis relative to control. It counts as toxicity, organism-based. The note with it: in vivo.

Data set [15] concerns Mus musculus. Put plainly: Hepatotoxicity in Balb/c mouse infected with Trypanosoma cruzi MHOM/Pe/2011/Arequipa DTU 5 trypamastigotes assessed as increase in total bilirubin level at 20 mg/kg, po once daily for 5 consecutive days starting from day 75 post infection measured on day 81 post infection by biochemical analysis relative to control. It counts as toxicity, organism-based. The conditions noted are these: in vivo.

Data set [16] deals with Mus musculus. Put plainly: Hepatotoxicity in Balb/c mouse infected with Trypanosoma cruzi MHOM/Pe/2011/Arequipa DTU 5 trypamastigotes assessed as increase in alkaline phosphatase level at 20 mg/kg, po once daily for 5 consecutive days starting from day 75 post infection measured on day 127 post infection by biochemical analysis relative to control. It counts as toxicity, organism-based. The note with it: in vivo.

Molecules are shown by their SMILES. The source made the active and inactive calls. The rule behind the calls is not given here.

Regarding `COc1ccc(C(=O)CCN2CCN(c3ccc([N+](=O)[O-])cc3)CC2)cc1`, the Activity entry in the data set with Mus musculus [1] is “<= 30%”; in the data set with Mus musculus [2], below 10%; in the data set on Mus musculus [3], “<= 10%”.

For the compound `COc1ccc(C(=O)CCN2CCN(c3ccc(Cl)cc3)CC2)cc1`, the values for the Activity in the data set with Trypanosoma cruzi [4], in the data set on Mus musculus [5] and in the data set with Trypanosoma cruzi [6] were 78%, “<= 20%” and 12%, respectively.

For the compound `O=C(Cn1ccnc1[N+](=O)[O-])NCc1ccccc1` [BENZNIDAZOLE], the Activity in the data set with Trypanosoma cruzi [7] is listed as 75%; with Trypanosoma cruzi [8] it was 33%; in the data set on Trypanosoma cruzi [9], 33%; in the data set on Mus musculus [12], “<= 30%”; in the data set with Mus musculus [13], “<= 20%”; in the data set with Mus musculus [14], “<= 10%”. The Activity entry in the data set on Mus musculus [15] is on record as “<= 30%”; with Mus musculus [16], “<= 20%”. The result in the data set with Trypanosoma cruzi [10] and in the data set with Trypanosoma cruzi [11] was Active.

The record behind these values is ChEMBL document CHEMBL4118256, “Second Generation of Mannich Base-Type Derivatives with in Vivo Activity against Trypanosoma cruzi” (J Med Chem, 2018).
